Data taken from ChEMBL document CHEMBL1151223, “Antimycotic spirostanol saponins from Solanum hispidum leaves and their structure-activity relationships” (2004).
≈ marks a conversion by molar mass, not a printed value.

How the values were obtained:
[1] = system: Trichophyton mentagrophytes; experiment: Antimycotic activity against Trichophyton mentagrophytes ATCC 28185 after 72 hrs; type: functional; settings: ATCC 28185, 72 h
Outline: (§1)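 Agar dilution MIC on Sabouraud glucose agar; the filamentous fungi were maintained on potato dextrose agar at 27 °C. DMSO stocks were diluted 2-fold and added to the medium: pure compounds 400-3.125 µg/mL, extracts 10-1.25 mg/mL, references 128-1 µg/mL; final DMSO at most 2%. A hemocytometer-counted spore inoculum was loop-applied to the agar surface, and plates were incubated at 29 °C for 72 h. MIC was the lowest concentration with no visible growth; run in triplicate.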

Trichophyton rubrum = experiment: Antimycotic activity against Trichophyton rubrum ATCC 28188 after 72 hrs; type: functional; settings: ATCC 28188, 72 h; outline: as §1
Candida albicans [2] = experiment: Antimycotic activity against Candida albicans ATCC 10231 after 24 hrs; settings: ATCC 10231, 24 h
Aspergillus niger = experiment: Antimycotic activity against Aspergillus niger ATCC 10335 after 48 hrs; settings: ATCC 10335, 48 h
Candida albicans [3] = experiment: Antimycotic activity against Candida albicans ATCC 10231 after 48 hrs; type: functional

`C[C@@H]1CC[C@@]2(OC1)O[C@H]1C[C@H]3[C@@H]4C[C@H](O[C@@H]5O[C@H](C)[C@@H](O)[C@H](O)[C@H]5O)[C@H]5C[C@@H](O)CC[C@]5(C)[C@H]4CC[C@]3(C)[C@H]1[C@@H]2C` gave an MIC [1] of 25 µg/mL (≈ 43.2 µM), an MIC (Trichophyton rubrum) of 50 µg/mL (≈ 86.4 µM) and an MIC (Candida albicans [2]) of 200 µg/mL (≈ 346 µM). For the same compound, the MIC (Aspergillus niger) was greater than 400 µg/mL.
In the case of `C[C@@H]1CC[C@@]2(OC1)O[C@H]1C[C@H]3[C@@H]4C[C@H](O[C@@H]5O[C@H](C)[C@@H](O)[C@H](O[C@@H]6OC[C@@H](O)[C@H](O)[C@H]6O)[C@H]5O)[C@H]5C[C@@H](O)CC[C@]5(C)[C@H]4CC[C@]3(C)[C@H]1[C@@H]2C`, the MIC [1] is reported as 12.5 µg/mL (≈ 17.6 µM), the MIC (Trichophyton rubrum) is reported as 12.5 µg/mL (≈ 17.6 µM) and the MIC (Candida albicans [2]) is reported as 200 µg/mL (≈ 281 µM). It also gave an MIC (Aspergillus niger) of 100 µg/mL (≈ 141 µM).
NYSTATIN showed an MIC (Candida albicans [3]) of 8 µg/mL.
Work on `C[C@@H]1CO[C@@]2(O[C@H]3C[C@H]4[C@@H]5C[C@H](O[C@@H]6O[C@H](C)[C@@H](O)[C@H](O[C@@H]7OC[C@@H](O)[C@H](O)[C@H]7O)[C@H]6O)[C@H]6C[C@@H](O)CC[C@]6(C)[C@H]5CC[C@]4(C)[C@H]3[C@@H]2C)[C@H](O)C1` yielded an MIC [1] of 100 µg/mL (≈ 138 µM), an MIC (Trichophyton rubrum) of 100 µg/mL (≈ 138 µM) and an MIC (Candida albicans [2]) greater than 400 µg/mL. For the same compound, the MIC (Aspergillus niger) was greater than 400 µg/mL.
`C[C@@H]1CO[C@@]2(O[C@H]3C[C@H]4[C@@H]5C[C@H](O[C@@H]6O[C@H](C)[C@@H](O)[C@H](O[C@@H]7OC[C@@H](O)[C@H](O)[C@H]7O)[C@H]6O)[C@H]6C[C@@H](O)CC[C@]6(C)[C@H]5CC[C@]4(C)[C@H]3[C@@H]2C)[C@@H](O)C1` was tested, and the MIC [1] was 25 µg/mL (≈ 34.4 µM), the MIC (Trichophyton rubrum) was 25 µg/mL (≈ 34.4 µM) and the MIC (Candida albicans [2]) was greater than 400 µg/mL. For the same compound, the MIC (Aspergillus niger) was greater than 400 µg/mL.
Work on `C[C@H]1CC[C@@]2(OC1)O[C@H]1C[C@H]3[C@@H]4C[C@H](O[C@@H]5O[C@H](C)[C@@H](O)[C@H](O[C@@H]6OC[C@@H](O)[C@H](O)[C@H]6O)[C@H]5O)[C@H]5C[C@@H](O)CC[C@]5(C)[C@H]4CC[C@]3(C)[C@H]1[C@@H]2C` yielded an MIC [1] of 25 µg/mL (≈ 35.2 µM), an MIC (Trichophyton rubrum) of 25 µg/mL (≈ 35.2 µM) and an MIC (Candida albicans [2]) greater than 400 µg/mL. The MIC (Aspergillus niger) was greater than 400 µg/mL.
Work on `Clc1ccc(COC(Cn2ccnc2)c2ccc(Cl)cc2Cl)c(Cl)c1` (stereo not given) [MICONAZOLE] yielded an MIC [1] of 4 µg/mL (≈ 9.61 µM), an MIC (Trichophyton rubrum) of 4 µg/mL (≈ 9.61 µM) and an MIC (Aspergillus niger) of 8 µg/mL (≈ 19.2 µM).
`C[C@@H]1CC[C@@]2(OC1)O[C@H]1C[C@H]3[C@@H]4C[C@H](O[C@@H]5OC[C@@H](O)[C@H](O)[C@H]5O)[C@H]5C[C@@H](O)CC[C@]5(C)[C@H]4CC[C@]3(C)[C@H]1[C@@H]2C` gave an MIC [1] of 100 µg/mL (≈ 177 µM), an MIC (Trichophyton rubrum) of 100 µg/mL (≈ 177 µM) and an MIC (Candida albicans [2]) of 200 µg/mL (≈ 354 µM). For the same compound, the MIC (Aspergillus niger) was greater than 400 µg/mL.
`C[C@@H]1CC[C@@]2(OC1)O[C@H]1C[C@H]3[C@@H]4C[C@H](O[C@@H]5O[C@H](C)[C@@H](O)[C@H](O[C@@H]6O[C@H](C)[C@@H](O)[C@H](O)[C@@H]6O)[C@H]5O)[C@H]5C[C@@H](O)CC[C@]5(C)[C@H]4CC[C@]3(C)[C@H]1[C@@H]2C` gave an MIC [1] of 200 µg/mL (≈ 276 µM), an MIC (Trichophyton rubrum) of 50 µg/mL (≈ 69 µM) and an MIC (Candida albicans [2]) of 200 µg/mL (≈ 276 µM). It also gave an MIC (Aspergillus niger) of 400 µg/mL (≈ 552 µM).
`C[C@H]1CC[C@@]2(OC1)O[C@H]1C[C@H]3[C@@H]4C[C@H](O[C@@H]5O[C@H](C)[C@@H](O)[C@H](O)[C@H]5O)[C@H]5C[C@@H](O)CC[C@]5(C)[C@H]4CC[C@]3(C)[C@H]1[C@@H]2C` showed an MIC [1] of 25 µg/mL (≈ 43.2 µM), an MIC (Trichophyton rubrum) of 50 µg/mL (≈ 86.4 µM) and an MIC (Candida albicans [2]) greater than 400 µg/mL. It also gave an MIC (Aspergillus niger) greater than 400 µg/mL.
In the case of `C[C@H]1CO[C@@]2(O[C@H]3C[C@H]4[C@@H]5C[C@H](O[C@@H]6O[C@H](C)[C@@H](O)[C@H](O[C@@H]7O[C@H](C)[C@@H](O)[C@H](O)[C@@H]7O)[C@H]6O)[C@H]6C[C@@H](O)CC[C@]6(C)[C@H]5CC[C@]4(C)[C@H]3[C@@H]2C)[C@@H](O)C1`, the MIC [1] is reported as 200 µg/mL (≈ 270 µM), the MIC (Trichophyton rubrum) is reported as 200 µg/mL (≈ 270 µM) and the MIC (Candida albicans [2]) is reported as 200 µg/mL (≈ 270 µM). The MIC (Aspergillus niger) was 200 µg/mL (≈ 270 µM).
